A word on the Cmax: it is the maximum level reached in the sampled fluid or tissue. The AUC is the area under the concentration-time curve, a measure of exposure. A low value points to low exposure. By bioavailability is commonly meant dose-corrected exposure relative to a reference, in per cent. As a reminder, the Tmax is the time from dosing to the highest level.

In brackets after ≈: the same amount, converted by molar mass.

Data set [1] in a line: Cmax in CD-1 mouse at 2 mg/kg, iv by LC-MS analysis. Type of data set: ADME, organism-based. Also noted: route intravenous, dose 2 mg/kg. Conditions: in vivo. A digest of the protocol: (§1)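 Female CD-1 mice, 5 weeks old, 3 per time point. Dosed at 10 µl/g, DMSO solution diluted in Captisol, p.o. 5 mg/kg or i.v. 2 mg/kg. Sacrifice at 5, 15, 30 min and 1, 2, 4, 7, 24 h. Plasma acetonitrile-precipitated, quantified by LC-MS/MS (C18, positive H-ESI, SRM) against a calibration curve in blank mouse plasma.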

A short description of data set [2]: AUC (0 to t) in CD-1 mouse at 5 mg/kg, po by LC-MS analysis. Also noted: dose 5 mg/kg. The conditions noted are these: in vivo. Type of data set: ADME, organism-based. A digest of the protocol:
as §1

The nature of data set [3]: AUC (0 to infinity) in CD-1 mouse at 5 mg/kg, po by LC-MS analysis. Type of data set: ADME, organism-based. On the set-up: time infinity, route oral, dose 5 mg/kg. The conditions noted are these: in vivo. Put shortly: as §1
A short description of data set [4]: Oral bioavailability in CD-1 mouse at 5 mg/kg by LC-MS analysis. Type of data set: ADME, organism-based. The conditions noted are these: in vivo. Put shortly:
(§2)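 Female CD-1 mice, 5 weeks old, 3 animals per time point. Compound dissolved in DMSO, diluted in Captisol, given p.o. at 5 mg/kg or i.v. at 2 mg/kg. Animals sacrificed at 5, 15 and 30 min and 1, 2, 4, 7 and 24 h. Plasma precipitated with cold acetonitrile and quantified by LC-MS/MS (SRM, positive H-ESI) against a blank mouse plasma calibration curve.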

A short description of data set [5]: Tmax in CD-1 mouse at 2 mg/kg, iv by LC-MS analysis. Type of data set: ADME, organism-based. The conditions noted are these: in vivo. A digest of the protocol:
as §2

The nature of data set [6]: Cmax in CD-1 mouse at 5 mg/kg, po by LC-MS analysis. Type of data set: ADME, organism-based. Also noted: route oral, dose 5 mg/kg. The conditions noted are these: in vivo. Put shortly: as §1
Data set [7] in a line: Kinetic solubility of compound in water at 500 uM measured after […] by UV-VIS absorption spectrophotometry. Conditions: time 1.5 hrs, read-out: Kinetic_solubility. Type of data set: physicochemical.
Data set [8] can be described thus: Kinetic solubility of compound in pH 7.4 Soerensen's buffer at 500 uM measured after […] by UV-VIS absorption spectrophotometry. Type of data set: physicochemical. The conditions noted are these: time 1.5 hrs, read-out: Kinetic_solubility.
Data set [9] is described as follows: AUC (0 to infinity) in CD-1 mouse at 2 mg/kg, iv by LC-MS analysis. Type of data set: ADME, organism-based. Also noted: route intravenous, time infinity, dose 2 mg/kg. Conditions: in vivo. Put shortly: as §1
Data set [10] can be described thus: AUC (0 to t) in CD-1 mouse at 2 mg/kg, iv by LC-MS analysis. Type of data set: ADME, organism-based. On the set-up: dose 2 mg/kg. The conditions noted are these: in vivo. Put shortly:
as §1

Data set [11] in a line: Tmax in CD-1 mouse at 5 mg/kg, po by LC-MS analysis. Type of data set: ADME, organism-based. Conditions: in vivo. A digest of the protocol:
as §2

`Nc1n[nH]c2cc(-c3ccc(=O)n(Cc4ccccc4F)c3)ccc12`: the results for the Cmax in [1] and in data set [6] were 1670 ng/mL and 335 ng/mL, respectively. Also, the AUCt turned out to be 517 ng·h/mL in [2] and 629 ng·h/mL in [10]. Also, the AUC in [3] was determined as 674 ng·h/mL; in data set [9] it was 677 ng·h/mL. In addition, the bioavailability in [4] was 33%. In addition, the Tmax in data set [5] amounted to 4.8 min; in data set [11] it was 15 min. Besides, the solubility kinetic at […], 500 µM in [7] was more than 500 µM; in [8], 466 µM (≈ 156 µg/mL).
On to `Nc1n[nH]c2cc(-c3ccc(=O)n(Cc4cccc(Cl)c4)c3)ccc12`, for which the Cmax in data set [1] was 1490 ng/mL; in data set [6] it was 1050 ng/mL. Moreover, the AUCt in data set [2] was 2150 ng·h/mL; in [10] it was 834 ng·h/mL. For the same compound, the AUC stood at 2410 ng·h/mL in data set [3] and 855 ng·h/mL in data set [9]. In addition, the bioavailability in data set [4] stood at 100%. Besides, the Tmax in [5] is 4.8 min; in data set [11], 15 min. Moreover, the solubility kinetic at […], 500 µM in data set [7] came out at 275 µM (≈ 96.5 µg/mL); in [8], 172 µM (≈ 60.3 µg/mL).
